Compound activity from PubChem.
TAAR1 antag = human TAAR1 antagonists, primary screen, Fluo-8 calcium fluorescence, CHO RD-HGA16 cells | Trace amine-associated receptor 1 (Homo sapiens), Q96RJ0 | antagonist | inhibition, % at 3 µM | 360,000 tested, 1.5% active | AID 624466, 2012;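 active = inhibition above a per-plate cutoff, the mean inhibition of test compounds on that plate plus 3 SD, cut at about 49% in these data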;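 note: 0% = DMSO plus EC80 beta-PEA response and 100% = DMSO alone without agonist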
Target sequence (Q96RJ0 whole entry, looked up): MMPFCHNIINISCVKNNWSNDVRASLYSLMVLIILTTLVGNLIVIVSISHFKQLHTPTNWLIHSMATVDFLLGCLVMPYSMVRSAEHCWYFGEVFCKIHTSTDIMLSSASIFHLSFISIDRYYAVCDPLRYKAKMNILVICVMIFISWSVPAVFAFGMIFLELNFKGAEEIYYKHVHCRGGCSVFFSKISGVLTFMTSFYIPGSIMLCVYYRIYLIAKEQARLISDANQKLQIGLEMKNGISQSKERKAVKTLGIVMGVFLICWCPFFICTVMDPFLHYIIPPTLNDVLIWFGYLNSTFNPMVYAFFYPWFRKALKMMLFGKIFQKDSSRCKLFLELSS
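Test system: hTAAR1-expressing CHO RD-HGA16 cells, Gα16-coupled; Probe or stimulus: EC80 β-phenethylamine stimulus; Compound dosing: single nominal final test compound concentration of 3 µM; Timing: 140 s kinetic read after compound, 140 s after agonist; Signal: Fluo-8 calcium-sensitive fluorescence; Measure: % inhibition of agonist calcium response; Controls: DMSO and EC80 PEA controls.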
MC4R ag barr = MC4R agonists recruiting beta-arrestin, primary screen, cell-based, luminescence, agonist arm of biased-ligand search | U2OS MC4R beta-arrestin complementation; percent of melanotan II response, DMSO zero | activation, % at 8.9 µM | 360,000 tested, 0.98% active | AID 540308, 2011;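 active = activation above a per-plate cutoff, the mean activation of sample wells on that plate plus 3 SD, cut at about 8% in these data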
Target sequence (P32245 whole entry, looked up): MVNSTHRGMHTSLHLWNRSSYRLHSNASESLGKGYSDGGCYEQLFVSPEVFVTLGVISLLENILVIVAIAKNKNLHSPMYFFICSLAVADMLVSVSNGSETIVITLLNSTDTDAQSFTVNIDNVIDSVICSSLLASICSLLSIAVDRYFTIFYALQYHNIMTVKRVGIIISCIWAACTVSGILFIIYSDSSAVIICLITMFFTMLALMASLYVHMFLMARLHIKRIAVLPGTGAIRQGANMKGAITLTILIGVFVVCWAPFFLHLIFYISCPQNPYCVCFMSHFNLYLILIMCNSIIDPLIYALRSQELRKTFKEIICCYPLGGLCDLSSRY
TAAR1 ag = human TAAR1 agonists, primary screen, Fluo-8 calcium fluorescence, CHO RD-HGA16 cells; Trace amine-associated receptor 1 (Homo sapiens), Q96RJ0; vehicle wells 0%, saturating PEA agonist 100%; activation, % at 3 µM; 360,000 tested, 0.99% active; AID 624467, 2012;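 active = activation above the mean activation of all test compounds in the run plus 3 SD, cut at about 38% in these data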
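System: CHO-derived RD-HGA16 cells with stable Gα16 and human TAAR1 / Times: 17-24 h plating, Fluo-8 75 min 37 °C, 30 min RT / Technique: calcium-sensitive Fluo-8 signal, excitation 470-495, emission 515-575 nm / Measure: % activation relative to PEA EC100 response / Benchmarks: DMSO and PEA EC100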
m5-HT2A agonist = mouse Htr2a agonists via beta-arrestin recruitment, primary screen, cell-based, luminescence. 5-hydroxytryptamine receptor 2A (Mus musculus), P35363. 360,000 tested, 0.66% active. activation, % at 7.6 µM. CHO-K1 mHTR2A beta-arrestin complementation; percent of 30 µM serotonin response. AID 624169, 2012;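 active = activation above a run cutoff, the mean activation of all tested compounds plus 3 SD, cut at about 14% in these data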;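 note: 0% = plate median of compound wells and 100% = 30 µM serotonin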
Beta2AR agonist = beta2AR agonists driving receptor internalization, primary screen, cell-based, FAP fluorogen, flow cytometry; Beta-2 adrenergic receptor (Homo sapiens), P07550; response, % (no concentration beside the values); AID 504454, 2011; Am2.2-beta2AR cells; 340,000 tested, 0.43% active;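 active = response above a set limit, near 3 SD of response in nonfluorescent compounds, cut at about 42% in these data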
MC4R antag cAMP = MC4R antagonists of cAMP signaling, primary screen, cell-based, TR-FRET, antagonist arm of biased-ligand search; inhibition, % at 6.5 µM; Melanocortin receptor 4 (Homo sapiens), P32245; 360,000 tested, 0.48% active; AID 540295, 2011; MC4R-expressing cells, MTII-stimulated cAMP, LANCE TR-FRET;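 active = inhibition above its plate's cutoff, the mean of tested wells on that plate plus 3 SD, cut at about 29% in these data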;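 note: 0% = Melanotan II alone and 100% = Melanotan II plus saturating MCL0020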
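System – human MC4R-expressing U2OS cells · Also added – Melanotan II · Dosing – one concentration, 6.5 µM nominal · Timing – 30-min compound, 1-h challenge, 1-h detection, room temperature · Measured by – Eu-cAMP/anti-cAMP TR-FRET, emission 671 nm · Replicates – singlicate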
TAAR1 nonsel count = nonselective antagonists in TAAR1 counter-screen cells, counter-screen for hTAAR1 antagonist project, cell-based, fluorescence, calcium; shares compounds with TAAR1 antag; counterscreen cell line, antagonist mode; inhibition, % at 3 µM; 2,400 tested, 77% active; AID 651780, 2012; in the data active = inhibition above about 22%;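 note: CHO-Ga16 host cells stimulated with ATP at an EC80 level; 0% = agonist EC80 plus vehicle and 100% = vehicle without agonist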
TAAR1 antag conf = human TAAR1 antagonists, retest of hits, confirmation, cell-based, fluorescence | shares compounds with TAAR1 antag | TAAR1-expressing cells, fluorescence antagonist read-out | inhibition, % at 3 µM | 2,400 tested, 40% active; in the data active = inhibition above about 49%;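 note: CHO-Ga16 host cells challenged with agonist PEA near its EC80; 0% = agonist at EC80 plus vehicle and 100% = vehicle with no agonist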
Ga16 nonsel ag = calcium activation in Ga16-expressing cells, counter-screen for TAAR1 antagonist project, cell-based, fluorescence; shares compounds with TAAR1 antag; activation, % at 3 µM; 2,400 tested, 18% active; agonist counterscreen; AID 651953, 2012; in the data active = activation above about 12%;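 note: 0% = vehicle wells and 100% = saturating stimulus response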
TAAR1 ag counter = TAAR1 activation by candidate antagonists – cell-based, fluorescence, counter-screen for TAAR1 antagonist project; shares compounds with TAAR1 antag; AID 651955, 2012; hTAAR1 cell line, agonist mode; 2,400 tested, 2% active; activation, % at 3 µM; in the data active = activation above about 37%;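 note: CHO cells stably expressing TAAR1 with calcium dye readout; 0% = DMSO vehicle and 100% = full agonist response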
The depositor's hits bear a star; nt = no result shown. In the library only some 4.3% were active in any assay of this set; here they are far more common.

SMILES	TAAR1 antag	MC4R ag barr	TAAR1 ag	m5-HT2A agonist	Beta2AR agonist	MC4R antag cAMP	TAAR1 nonsel count	TAAR1 antag conf	Ga16 nonsel ag	TAAR1 ag counter
Cc1ccccc1N(C(=O)Cc1cccs1)C(C(=O)NCC1CCCO1)c1cccnc1 (configuration not stated)	4	0	3	7	-4	7	nt	nt	nt	nt
COC(=O)C1=C(C)N(Cc2cccc(C(F)(F)F)c2)C(=NCc2ccc(C(F)(F)F)cc2)NC1c1ccccc1 (configuration not stated)	19	nt	10	nt	nt	nt	nt	nt	nt	nt
O=C(O)CCCn1c(O)c(C=C2N=c3ccccc3=N2)sc1=S	-3	-4	3	-2	16	-10	nt	nt	nt	nt
CC(=O)Nc1ccc(CN2C(=O)C(CCc3ccccc3)ON=C2c2cnccn2)cc1 (configuration not stated)	76*	0	20	0	nt	5	29*	54*	11	10
O=C(NNC(=O)c1cc(-c2ccccc2)nc2ccccc12)Nc1cccc(Cl)c1	80*	1	10	-3	12	8	39*	57*	8	6
Brc1ccc2nc(-c3ccc(CN4CCC5(CC4)CNc4ccccc45)cc3)c(-c3ccccc3)nc2c1	49*	nt	5	nt	nt	nt	26*	39	3	5
C[C@@H]1CN([C@H](C)CO)C(=O)CCCn2nncc2CO[C@H]1CN(C)C(=O)Nc1ccc(N2CCN(C)CC2)cc1	-3	0	0	8	nt	1	nt	nt	nt	nt
CC(C)(C)OC(=O)NCCCCCNC(=O)c1[nH]cnc1C(=O)Nc1ccccc1	57*	1	13	0	5	9	19	31	6	10
CC1(C)OC(=O)C2=C(C[C@@H](C3CCCCC3)O[C@H]2c2ccc(Cl)cc2)O1	50*	nt	5	3	nt	nt	4	13	7	14
COc1ccccc1Nc1nnc(SCc2cc(=O)n3cc(C)ccc3n2)s1	69*	-2	16	4	-3	2	30*	45	9	7
COC(=O)c1cc(NC(=O)COC(=O)C2CCC2)cc(C(=O)OC)c1	-11	-1	1	-4	5	1	nt	nt	nt	nt
C/C(=N\NC(=O)c1nnn(-c2nonc2N)c1-c1ccccc1)c1cccnc1	-15	0	1	0	-14	-2	nt	nt	nt	nt
Cc1nn(Cc2ccc(Cl)c(Cl)c2)c(C)c1NC(=O)c1sc2ccccc2c1Cl	37	-1	3	0	-2	-8	nt	nt	nt	nt
O=c1c(-c2ccccc2)nnc2sc(COc3ccc(Br)cc3)nn12	-8	0	3	1	19	9	nt	nt	nt	nt
COc1ccc(C(=O)/C(C#N)=N/Nc2cccc([N+](=O)[O-])c2)cc1	7	-4	5	2	21	-14	nt	nt	nt	nt
O=C(COc1ccccc1)Nc1cccc(-c2nc3cc4ccccc4cc3[nH]2)c1	69*	4	15	-2	29	19	38*	59*	8	4
CCOC(=O)c1c(-c2ccccc2)nnn1-c1nc(OCC)nc(N2CCCCC2)n1	53*	0	13	6	-5	9	23*	30	6	6
CCOc1ccc(C(=O)Nc2ccccc2N2CCN(C(=O)c3ccccc3)CC2)cc1[N+](=O)[O-]	67*	0	8	3	14	5	25*	45	8	8
CC(C)(C)OC(=O)C[C@@H]1C/C=C\C[C@@H](CC(=O)N[C@H](CO)Cc2ccccc2)C(=O)N2CCC[C@H]2COC1=O	67*	-1	22	6	11	12	30*	50*	12*	11
CC(=O)Oc1ccc(C(=O)Nc2cc(NC(=O)c3ccc(OC(C)=O)cc3)cc(C(=O)NC(C)(C)C)c2)cc1	67*	2	5	-4	14	24	32*	42	5	6
COC(=O)C1=C(C)N(Cc2cccc(C(F)(F)F)c2)C(=NCc2ccc(C(F)(F)F)cc2)NC1c1ccc(Cl)cc1 (configuration not stated)	31	nt	13	nt	nt	nt	nt	nt	nt	nt
CCc1nnc(NS(=O)(=O)c2ccc(NC(=S)NC(=O)/C=C/c3ccccc3)cc2)s1	13	-1	-1	-3	18	10	nt	nt	nt	nt
O=C(N/N=C/c1cccc(OC(=O)c2cccc(Br)c2)c1)c1ccncc1	58*	1	13	3	0	-1	26*	48	15*	27
S=C1SC2(CCCCCC2)NC2=C1CCCCC2	13	-2	7	2	nt	5	nt	nt	nt	nt
CC(C)N(C[C@@H]1CSCCS(=O)(=O)N1)C(C)C	13	nt	1	nt	nt	nt	nt	nt	nt	nt
COc1cc(/C=C2\SC(=S)N(CCC(=O)Nc3cccc(O)c3)C2=O)cc(OC)c1OC	88*	0	14	2	31	16	36*	58*	11	11
CC(=O)c1cccc(NC(=O)COC(=O)[C@@H](NC(=O)OCc2ccccc2)C(C)C)c1	60*	-1	20	1	-1	7	30*	50*	10	14
COc1ccc(CNC(=O)C(c2ccc(C)o2)N(Cc2cccs2)C(=O)Cc2cccs2)cc1 (configuration not stated)	87*	-2	22	-2	9	3	42*	68*	11	9
